Measured values as given in ChEMBL document CHEMBL1938243, “Identification of novel, exosite-binding matrix metalloproteinase-13 inhibitor scaffolds” (Bioorg Med Chem Lett, 2011).
Each block holds one compound with its values, some of them ahead of it. Calls of active or inactive are those of the source. The calls are words filed in the database; no cut-off is given here.

Assays:
[1] = target: T1, Collagenase 3 (Homo sapiens, UniProt P45452); assay: Inhibition of human full length recombinant MMP13 using triple-helical fTHP-15 as substrate at 40 uM after 4 hrs by FRET assay
Outline: (§1)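 Inhibitors tested at 40 μM in a FRET assay with the triple-helical peptide substrate fTHP-15 (exosite-engaging), read as percent inhibition of enzyme activity. Enzyme levels: MMP-1 4 nM; MMP-2, MMP-9 and MMP-14 10 nM each; MMP-8 2 nM; MMP-13 2.3 nM.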

[2] = target: T2, Neutrophil collagenase (Homo sapiens, UniProt P22894); assay: Inhibition of MMP8 expressed in CHO-K1 cells using triple-helical fTHP-15 as substrate at 40 uM after 4 hrs by FRET assay; outline: as §1
Target sequence in this assay (P22894 101-467 limits assumed): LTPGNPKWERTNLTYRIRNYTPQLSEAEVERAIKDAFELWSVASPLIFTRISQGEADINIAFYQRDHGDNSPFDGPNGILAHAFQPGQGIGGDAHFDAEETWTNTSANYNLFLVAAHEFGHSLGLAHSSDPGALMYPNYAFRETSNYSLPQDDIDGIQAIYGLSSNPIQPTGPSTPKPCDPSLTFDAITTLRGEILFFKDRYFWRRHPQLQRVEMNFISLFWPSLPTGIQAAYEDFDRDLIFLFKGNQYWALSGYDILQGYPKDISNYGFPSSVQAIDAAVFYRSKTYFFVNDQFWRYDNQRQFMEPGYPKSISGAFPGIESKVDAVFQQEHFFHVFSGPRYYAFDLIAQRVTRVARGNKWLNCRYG

[3] = target: T1, Collagenase 3; assay: Noncompetitive inhibition of human full length recombinant MMP13 using triple-helical fTHP-15 as substrate by Lineweaver-Burk plot analysis
Outline: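 Single-inhibitor kinetic assay of MMP-13 hydrolysis of the FRET triple-helical peptide fTHP-15, which engages protease exosites. Run to obtain the inhibition constant (Ki) and the inhibition modality, following previously described methods.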

[4] = target: Disintegrin and metalloproteinase domain-containing protein 17 (Homo sapiens) (UniProt P78536); assay: Inhibition of TACE at 40 uM
Sequence of Disintegrin and metalloproteinase domain-containing protein 17 (Homo sapiens) (P78536 whole entry, the tested form may be a part): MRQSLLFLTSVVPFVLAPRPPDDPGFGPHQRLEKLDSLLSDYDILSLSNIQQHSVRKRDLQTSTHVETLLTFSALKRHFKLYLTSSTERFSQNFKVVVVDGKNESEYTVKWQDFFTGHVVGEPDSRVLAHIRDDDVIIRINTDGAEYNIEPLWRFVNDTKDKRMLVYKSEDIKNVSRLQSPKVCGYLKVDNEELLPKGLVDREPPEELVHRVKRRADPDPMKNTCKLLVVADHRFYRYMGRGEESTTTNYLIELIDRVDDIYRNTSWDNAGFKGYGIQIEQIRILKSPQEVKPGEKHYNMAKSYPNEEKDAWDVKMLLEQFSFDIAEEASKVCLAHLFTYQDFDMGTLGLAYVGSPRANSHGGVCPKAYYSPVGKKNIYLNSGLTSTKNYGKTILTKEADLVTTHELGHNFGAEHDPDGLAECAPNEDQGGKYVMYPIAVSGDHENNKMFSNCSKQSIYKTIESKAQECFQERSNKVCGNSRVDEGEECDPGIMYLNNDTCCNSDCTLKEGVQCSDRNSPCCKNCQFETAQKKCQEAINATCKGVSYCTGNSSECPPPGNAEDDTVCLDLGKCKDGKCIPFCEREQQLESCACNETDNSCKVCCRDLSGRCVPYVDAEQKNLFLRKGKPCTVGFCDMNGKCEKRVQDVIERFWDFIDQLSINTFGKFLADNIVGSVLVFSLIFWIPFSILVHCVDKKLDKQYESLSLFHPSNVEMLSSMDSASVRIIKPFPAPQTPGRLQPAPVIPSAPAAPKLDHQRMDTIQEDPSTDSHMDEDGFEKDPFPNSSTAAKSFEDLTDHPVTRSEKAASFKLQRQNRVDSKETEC

[5] = target: T3, Interstitial collagenase (Homo sapiens) (UniProt P03956); assay: Inhibition of MMP1 expressed in Escherichia coli using triple-helical fTHP-15 as substrate at 40 uM after 4 hrs by FRET assay; outline: as §1
T3 sequence (whole entry): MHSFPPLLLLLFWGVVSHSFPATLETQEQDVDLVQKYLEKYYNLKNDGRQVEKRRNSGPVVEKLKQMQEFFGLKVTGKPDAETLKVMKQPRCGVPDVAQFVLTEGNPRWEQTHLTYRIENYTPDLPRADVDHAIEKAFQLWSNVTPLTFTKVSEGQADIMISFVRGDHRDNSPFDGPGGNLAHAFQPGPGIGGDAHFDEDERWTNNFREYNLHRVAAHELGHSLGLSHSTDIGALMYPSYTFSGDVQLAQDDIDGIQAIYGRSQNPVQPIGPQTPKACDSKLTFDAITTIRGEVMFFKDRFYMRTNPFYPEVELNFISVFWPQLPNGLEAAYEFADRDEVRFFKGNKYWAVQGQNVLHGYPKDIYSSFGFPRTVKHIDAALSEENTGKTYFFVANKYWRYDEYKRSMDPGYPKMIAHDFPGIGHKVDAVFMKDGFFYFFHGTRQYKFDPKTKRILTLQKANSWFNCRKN

[6] = target: 72 kDa type IV collagenase (Homo sapiens) (UniProt P08253); assay: Inhibition of human MMP2 using triple-helical fTHP-15 as substrate at 40 uM after 4 hrs by FRET assay; outline: as §1
Sequence of 72 kDa type IV collagenase (Homo sapiens) (P08253 110-660 limits assumed): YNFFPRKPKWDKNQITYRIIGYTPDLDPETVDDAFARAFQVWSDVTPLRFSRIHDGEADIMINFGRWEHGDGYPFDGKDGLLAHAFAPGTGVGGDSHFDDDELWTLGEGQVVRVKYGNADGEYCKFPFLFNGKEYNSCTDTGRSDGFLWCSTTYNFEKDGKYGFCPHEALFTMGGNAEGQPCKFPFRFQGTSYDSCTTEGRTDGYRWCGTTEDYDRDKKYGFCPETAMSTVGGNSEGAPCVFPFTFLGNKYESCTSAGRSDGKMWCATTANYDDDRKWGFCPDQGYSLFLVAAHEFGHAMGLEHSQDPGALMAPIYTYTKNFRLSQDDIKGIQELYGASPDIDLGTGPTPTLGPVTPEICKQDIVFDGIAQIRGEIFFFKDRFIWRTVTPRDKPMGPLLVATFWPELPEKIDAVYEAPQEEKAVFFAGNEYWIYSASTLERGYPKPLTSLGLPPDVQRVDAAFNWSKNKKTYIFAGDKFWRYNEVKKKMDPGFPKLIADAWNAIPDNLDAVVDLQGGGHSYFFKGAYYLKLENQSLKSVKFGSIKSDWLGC

[7] = target: Matrix metalloproteinase-9 (Homo sapiens) (UniProt P14780); assay: Inhibition of recombinant MMP9 using triple-helical fTHP-15 as substrate at 40 uM after 4 hrs by FRET assay; outline: as §1
Sequence of Matrix metalloproteinase-9 (Homo sapiens) (P14780 whole entry): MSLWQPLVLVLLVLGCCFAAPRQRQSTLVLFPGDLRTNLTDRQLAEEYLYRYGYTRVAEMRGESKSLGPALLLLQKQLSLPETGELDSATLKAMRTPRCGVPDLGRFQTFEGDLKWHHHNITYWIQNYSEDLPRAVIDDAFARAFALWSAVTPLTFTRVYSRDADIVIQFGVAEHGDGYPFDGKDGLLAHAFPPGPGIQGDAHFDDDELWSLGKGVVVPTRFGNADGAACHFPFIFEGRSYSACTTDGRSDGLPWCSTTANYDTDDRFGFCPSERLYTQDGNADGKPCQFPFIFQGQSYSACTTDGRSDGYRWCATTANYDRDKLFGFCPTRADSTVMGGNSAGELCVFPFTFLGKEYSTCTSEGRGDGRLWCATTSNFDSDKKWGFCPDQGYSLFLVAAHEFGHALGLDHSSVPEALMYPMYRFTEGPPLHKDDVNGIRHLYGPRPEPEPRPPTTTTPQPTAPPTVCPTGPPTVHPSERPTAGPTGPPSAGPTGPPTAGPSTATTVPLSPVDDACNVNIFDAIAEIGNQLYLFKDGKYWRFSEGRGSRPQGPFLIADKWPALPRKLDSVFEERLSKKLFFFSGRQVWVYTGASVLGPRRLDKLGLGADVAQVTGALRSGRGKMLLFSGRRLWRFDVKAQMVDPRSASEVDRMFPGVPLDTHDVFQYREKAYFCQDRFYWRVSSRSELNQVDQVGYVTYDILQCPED

[8] = target: Matrix metalloproteinase-14 (Homo sapiens) (UniProt P50281); assay: Inhibition of MMP14 using triple-helical fTHP-15 as substrate at 40 uM after 4 hrs by FRET assay; outline: as §1
[9] = target: T4, Interstitial collagenase (Homo sapiens, UniProt P03956); assay: Inhibition of MMP1 expressed in Escherichia coli using triple-helical fTHP-15 as substrate after 4 hrs by FRET assay
T4 sequence (P03956 whole entry): T3 sequence (whole entry)

[10] = target: T2, Neutrophil collagenase; assay: Inhibition of MMP8 expressed in CHO-K1 cells using triple-helical fTHP-15 as substrate after 4 hrs by FRET assay; format: cell-based
Target sequence in this assay (P22894 whole entry): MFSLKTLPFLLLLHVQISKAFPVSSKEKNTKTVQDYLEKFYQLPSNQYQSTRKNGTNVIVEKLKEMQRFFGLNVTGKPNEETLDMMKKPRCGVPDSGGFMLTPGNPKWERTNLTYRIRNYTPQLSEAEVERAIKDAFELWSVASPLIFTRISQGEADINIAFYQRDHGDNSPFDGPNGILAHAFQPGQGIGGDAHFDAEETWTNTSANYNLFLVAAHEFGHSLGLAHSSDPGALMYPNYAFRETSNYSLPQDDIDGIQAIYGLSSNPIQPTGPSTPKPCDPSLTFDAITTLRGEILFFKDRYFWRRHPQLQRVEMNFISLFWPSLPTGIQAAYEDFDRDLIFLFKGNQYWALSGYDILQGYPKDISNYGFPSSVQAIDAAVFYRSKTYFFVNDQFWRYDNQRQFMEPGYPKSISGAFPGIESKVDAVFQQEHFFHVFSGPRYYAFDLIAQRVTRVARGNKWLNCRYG

[11] = target: T3, Interstitial collagenase (Homo sapiens); assay: Inhibition of MMP1 expressed in Escherichia coli assessed as residual activity using Knight SSP as substrate at 100 uM after 1.5 to 4 hrs by spectrofluorometric analysis relative to control
[12] = target: 72 kDa type IV collagenase (Homo sapiens) (UniProt P08253); assay: Inhibition of human MMP2 assessed as residual activity using Knight SSP as substrate at 100 uM after 1.5 to 4 hrs by spectrofluorometric analysis relative to control
[13] = target: Stromelysin-1 (Homo sapiens) (UniProt P08254); assay: Inhibition of MMP3 expressed in Escherichia coli assessed as residual activity using Knight SSP as substrate at 100 uM after 1.5 to 4 hrs by spectrofluorometric analysis relative to control
Sequence of Stromelysin-1 (Homo sapiens) (P08254 100-477 limits assumed): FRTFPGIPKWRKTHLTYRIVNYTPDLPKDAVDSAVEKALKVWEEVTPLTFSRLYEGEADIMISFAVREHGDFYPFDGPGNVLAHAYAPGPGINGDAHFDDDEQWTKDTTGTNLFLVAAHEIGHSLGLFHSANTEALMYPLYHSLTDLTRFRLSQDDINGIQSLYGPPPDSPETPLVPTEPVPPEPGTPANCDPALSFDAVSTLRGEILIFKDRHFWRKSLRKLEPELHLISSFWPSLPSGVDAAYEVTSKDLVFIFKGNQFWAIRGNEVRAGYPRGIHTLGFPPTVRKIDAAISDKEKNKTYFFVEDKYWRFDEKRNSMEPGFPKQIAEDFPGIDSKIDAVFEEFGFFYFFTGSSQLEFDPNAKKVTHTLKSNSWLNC

[14] = target: T2, Neutrophil collagenase; assay: Inhibition of MMP8 expressed in CHO-K1 cells assessed as residual activity using Knight SSP as substrate at 100 uM after 1.5 to 4 hrs by spectrofluorometric analysis relative to control; format: cell-based
Target sequence in this assay (P22894 101-467 limits assumed): as the sequence (P22894 101-467 limits assumed) above

[15] = target: Macrophage metalloelastase (Homo sapiens) (UniProt P39900); assay: Inhibition of MMP12 assessed as residual activity using Knight SSP as substrate at 100 uM after 1.5 to 4 hrs by spectrofluorometric analysis relative to control
Sequence of Macrophage metalloelastase (Homo sapiens) (P39900 106-470 limits assumed): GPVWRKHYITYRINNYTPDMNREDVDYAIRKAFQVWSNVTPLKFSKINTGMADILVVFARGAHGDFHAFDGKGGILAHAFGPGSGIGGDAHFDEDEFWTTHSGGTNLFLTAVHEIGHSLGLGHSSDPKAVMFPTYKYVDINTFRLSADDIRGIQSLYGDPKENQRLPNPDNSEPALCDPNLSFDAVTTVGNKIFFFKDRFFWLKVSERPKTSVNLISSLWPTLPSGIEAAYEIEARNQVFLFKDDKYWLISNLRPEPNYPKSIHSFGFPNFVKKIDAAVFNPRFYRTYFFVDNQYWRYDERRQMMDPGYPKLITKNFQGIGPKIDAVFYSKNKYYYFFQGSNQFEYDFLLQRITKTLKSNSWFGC

[16] = target: T1, Collagenase 3; assay: Inhibition of human full length recombinant MMP13 assessed as residual activity using Knight SSP as substrate at 100 uM after 1.5 to 4 hrs by spectrofluorometric analysis relative to control
[17] = target: Matrix metalloproteinase-14 (Homo sapiens) (UniProt P50281); assay: Inhibition of MMP14 assessed as residual activity using Knight SSP as substrate at 100 uM after 1.5 to 4 hrs by spectrofluorometric analysis relative to control
[18] = target: T5, Matrix metalloproteinase-20 (Homo sapiens) (UniProt O60882); assay: Inhibition of MMP20 assessed as residual activity using Knight SSP as substrate at 100 uM after 1.5 to 4 hrs by spectrofluorometric analysis relative to control
T5 sequence (whole entry): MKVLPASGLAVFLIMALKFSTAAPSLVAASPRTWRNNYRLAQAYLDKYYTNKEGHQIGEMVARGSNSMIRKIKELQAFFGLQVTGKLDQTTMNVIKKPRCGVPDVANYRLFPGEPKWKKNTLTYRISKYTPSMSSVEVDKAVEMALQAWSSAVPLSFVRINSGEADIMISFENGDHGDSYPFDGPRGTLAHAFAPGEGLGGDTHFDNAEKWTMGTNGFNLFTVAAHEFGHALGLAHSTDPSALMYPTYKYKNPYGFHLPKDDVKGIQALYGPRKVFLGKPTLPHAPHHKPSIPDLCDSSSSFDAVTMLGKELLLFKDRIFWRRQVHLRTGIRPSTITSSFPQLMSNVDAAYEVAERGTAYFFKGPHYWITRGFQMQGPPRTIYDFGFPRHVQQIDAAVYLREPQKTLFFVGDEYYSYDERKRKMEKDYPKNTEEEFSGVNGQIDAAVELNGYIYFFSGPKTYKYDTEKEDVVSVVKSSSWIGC

SMILES: Cc1cccc(CSc2nc3c(c(=O)[nH]2)CCC3)c1
inhibition [1]: 45.2%

SMILES: Nc1cc(O)nc(SCc2ccc(Cl)cc2)n1
inhibition [1]: 37%

SMILES: O=C(CSc1nc2c(c(=O)[nH]1)C(Cc1ccccc1)CC2)c1ccccc1 (stereo not given)
inhibition [1]: 16%

SMILES: O=c1[nH]c(SCc2coc(-c3cccc(Cl)c3)n2)nc2c1CCC2
inhibition [1]: inactive

SMILES: CCCCSc1nc(O)c2c(n1)CCC2
inhibition [1]: 17.1%

SMILES: CC(=O)Nc1c(O)nc(SCc2ccc(Cl)cc2)nc1O
inhibition [1]: inactive

SMILES: Oc1[nH]c(SCc2ccc(Cl)cc2)nc2nncc1-2
inhibition [1]: inactive

SMILES: Oc1nc(SCc2ccc(Cl)cc2)nc2ccsc12
inhibition [1]: 36.6%

SMILES: C#CCSc1nc2c(c(=O)[nH]1)CCC2
inhibition [1]: 10.3%

SMILES: O=c1[nH]c(SCCCc2ccccc2)nc2c1CCC2
inhibition [1]: 7.2%

SMILES: O=c1[nH]c(SCc2ccc(OC(F)(F)F)cc2)nc2c1CCC2
inhibition [1]: 34.4%

SMILES: COC(=O)c1ccc(CSc2nc3c(c(=O)[nH]2)CCC3)cc1
inhibition [1]: 61%
Ki [3]: 1.53 µM
inhibition [4]: inactive
inhibition [5]: 0%
inhibition [6]: 26%
inhibition [2]: 8%
inhibition [7]: 16%
inhibition [8]: 31%
IC50 [9]: > 40 µM
IC50 [10]: > 40 µM
Activity [11]: 102%
Activity [12]: 84.7%
Activity [13]: 100%
Activity [14]: 93.8%
Activity [15]: 80.6%
Activity [16]: 35.1%
Activity [17]: 104%
Activity [18]: 96.4%

SMILES: O=c1[nH]c(SCc2ccc(Cl)cc2)nc2c1C(Cc1ccccc1)CC2 (stereo not given)
inhibition [1]: 37.7%

SMILES: O=S(=O)(Nc1cc(O)nc(SCc2ccc(Cl)cc2)n1)c1ccccc1
inhibition [1]: 31.2%

Second part, the compound after the results:

inhibition [1]: 55.8%
inhibition [2]: 20%
SMILES: Cc1nc(SCc2ccc(Br)cc2)nc(O)c1C

inhibition [1]: inactive
SMILES: O=C(CSc1nc2c(c(=O)[nH]1)CCC2)c1ccccc1

inhibition [1]: 32.9%
SMILES: Cc1cc(=O)[nH]c(SCc2ccc(Cl)cc2)n1

inhibition [1]: inactive
SMILES: O=c1[nH]c(SCc2ccc(Cl)cc2)nc(O)c1Cc1ccccc1

inhibition [1]: 7.7%
SMILES: O=c1[nH]c(SCCc2ccccc2)nc2c1CCC2

inhibition [1]: 49.1%
Ki [3]: 3.8 µM
inhibition [4]: inactive
inhibition [5]: 0%
inhibition [6]: 25%
inhibition [2]: 17%
inhibition [7]: 10%
inhibition [8]: 22%
IC50 [9]: > 40 µM
IC50 [10]: > 40 µM
Activity [11]: 92.7%
Activity [12]: 83%
Activity [13]: 96%
Activity [14]: 81.7%
Activity [15]: 91.6%
Activity [16]: 44%
Activity [17]: 107%
Activity [18]: 105%
SMILES: Oc1nc(SCc2ccc(Cl)cc2)nc2c1CCC2

inhibition [1]: 46.7%
SMILES: CS(=O)(=O)c1ccc(CSc2nc3c(c(=O)[nH]2)CCC3)cc1

inhibition [1]: 2.2%
SMILES: O=C(O)c1ccc(CSc2nc3c(c(=O)[nH]2)CCC3)cc1

Ki [3]: 0.824 µM
IC50 [9]: > 40 µM
IC50 [10]: > 40 µM
SMILES: Cc1ccc(CSc2nc3c(c(=O)[nH]2)CCC3)cc1

inhibition [1]: inactive
SMILES: Cc1cccc(CSc2nc(O)c3c(n2)CCCC3)c1

inhibition [1]: 67%
inhibition [4]: inactive
inhibition [5]: 0%
inhibition [6]: 19%
inhibition [2]: 0%
inhibition [7]: 7%
inhibition [8]: 20%
Activity [11]: 106%
Activity [12]: 97.6%
Activity [13]: 100%
Activity [14]: 106%
Activity [15]: 77.3%
Activity [16]: 38.6%
Activity [17]: 100%
Activity [18]: 101%
SMILES: Cc1ccc(CSc2nc(O)c3c(n2)CCC3)cc1

inhibition [1]: inactive
SMILES: CCCc1cc(O)nc(SCc2ccc(Cl)cc2)n1

inhibition [1]: 30.5%
SMILES: Cc1ccccc1S(=O)(=O)Nc1cc(=O)[nH]c(SCc2ccc(Cl)cc2)n1

inhibition [1]: inactive
SMILES: Oc1nc(SCc2ccc(Cl)cc2)nc2ccccc12

inhibition [1]: inactive
SMILES: Cc1oc(-c2cccc(Cl)c2)cc1CSc1nc2c(c(=O)[nH]1)CCC2
